pEC50: −log10 of the molar value. Converted amounts (≈) assume the structure as drawn. The source made the active and inactive calls. The rule behind the calls is not given here.
Assays:
SF-268 = assay: Growth inhibition of human SF268 cells; format: functional
How it was run: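 SF-268 glioblastoma cells seeded 7500 cells/well in 96-well plates; growth inhibition measured with compound. GI50 as mean of at least three experiments, each in duplicate; paclitaxel positive control.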

NUGC-3 = assay: Growth inhibition of human NUGC3 cells; format: functional
How it was run: (§1)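 Cells seeded per well: NUGC-3 4500, HONE-1 6000, MCF-7 6500, NCI-H460 2500, HepG2 10000, A549 5000; A549 grown in RPMI 1640 with 2 g/L NaHCO₃, 2 mM L-glutamine and 10% FBS. GI₅₀ = concentration giving 50% growth inhibition, mean of at least three experiments each in duplicate. Paclitaxel served as positive control.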

[1] = system: Transmissible gastroenteritis virus; assay: Antiviral activity against Transmissible gastroenteritis virus infected in ST cells pre-treated 2 hrs before virus infection measured 6 hrs post virus infection by immunofluorescent assay; format: functional, organism-based; conditions: Alphacoronavirus 1, ST
How it was run: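 ST cells, with or without 2 h compound pretreatment (10 concentrations), infected with TGEV at MOI 10. Immunofluorescence with anti-spike and anti-nucleocapsid antibodies at 6 hpi. EC50 from dose–response curves, mean of at least three experiments, each in duplicate.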

NCI-H460 [2] = assay: Growth inhibition of human NCI-H460 cells; format: functional; how it was run: as §1
MCF7 [3] = assay: Growth inhibition of human MCF7 cells; format: functional; how it was run: as §1
[4] = Growth inhibition of human HONE1 cells; format: functional; how it was run: as §1
[5] = AUC (0 to infinity) in Sprague-Dawley rat at 3 mg/kg, iv by HPLC-MS method; format: ADME, organism-based; set-up: time infinity, dose 3 mg/kg, route intravenous; conditions: plasma
How it was run: (§2)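 Male rats (330−380 g, 9−10 weeks old), jugular vein cannulated 1 day before dosing, fasted; 3 mg/kg iv or oral in DMA/PEG400 (30/70, v/v), n = 3. Blood (150 μL) drawn at 0, 2, 5 (iv only), 15, 30 min and 1, 2, 4, 6, 8, 12, 24 h, kept on ice; plasma analysed by HPLC-MS; noncompartmental analysis.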

MCF7 [6] = assay: Down regulation of cyclin A2 expression in human MCF7 cells incubated for 24 hrs by Western blotting; format: functional, cell-based
[7] = Oral bioavailability in Sprague-Dawley rat at 3 mg/kg by HPLC-MS method; format: ADME, organism-based; conditions: in vivo
How it was run: (§3)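 Male rats (330−380 g, 9−10 weeks), jugular vein cannula implanted 1 day before, fasted. 3 mg/kg given iv or orally (n = 3) in DMA/PEG400 30/70 v/v. Blood (150 μL) drawn at 0, 2, 5 (iv only), 15, 30 min and 1, 2, 4, 6, 8, 12, 24 h; plasma analysed by HPLC-MS; noncompartmental analysis.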

RAW264.7 [8] = assay: Reduction in LPS/INFgamma-induced iNOS protein expression in mouse RAW264.7 cells incubated for 20 hrs by Western blotting; format: functional, cell-based
How it was run: (§4)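 LPS/IFNγ-stimulated RAW264.7 cells treated with compound for 20 h. iNOS, COX-2 and GAPDH detected by Western blot; representative of at least three independent experiments.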

A549 [9] = assay: Growth inhibition of human A549 cells; format: functional; how it was run: as §1
[10] = AUC (0 to infinity) in Sprague-Dawley rat at 3 mg/kg, po by HPLC-MS method; format: ADME, organism-based; set-up: dose 3 mg/kg, route oral, time infinity; conditions: plasma; how it was run: as §2
A549 [11] = assay: Down regulation of cyclin A2 expression in human A549 cells incubated for 24 hrs by Western blotting; format: functional, cell-based
[12] = Tmax in Sprague-Dawley rat at 3 mg/kg, po by HPLC-MS method; format: ADME, organism-based; set-up: dose 3 mg/kg, route oral; conditions: in vivo; how it was run: as §3
[13] = Volume of distribution at steady state in Sprague-Dawley rat at 3 mg/kg, iv by HPLC-MS method; format: ADME, organism-based; set-up: dose 3 mg/kg, route intravenous; conditions: in vivo, read-out: Vdss; how it was run: as §3
[14] = Clearance in Sprague-Dawley rat at 3 mg/kg, iv by HPLC-MS method; format: ADME, organism-based; set-up: dose 3 mg/kg, route intravenous; conditions: in vivo; how it was run: as §3
[15] = Cmax in Sprague-Dawley rat at 3 mg/kg, po by HPLC-MS method; format: ADME, organism-based; set-up: dose 3 mg/kg, route oral; conditions: in vivo; how it was run: as §3
A549 [16] = assay: Induction of c-Jun protein accumulation in human A549 cells incubated for 24 hrs by Western blotting; format: functional, cell-based
NCI-H460 [17] = assay: Down regulation of cyclin A2 expression in human NCI-H460 cells incubated for 24 hrs by Western blotting; format: functional, cell-based
NCI-H460 [18] = assay: Induction of c-Jun protein accumulation in human NCI-H460 cells incubated for 24 hrs by Western blotting; format: functional, cell-based
[19] = system: Transmissible gastroenteritis virus; assay: Antiviral activity against Transmissible gastroenteritis virus infected in ST cells assessed as reduction in N-protein expression pre-treated before virus infection measured 16 hrs post virus infection by Western blotting; format: functional, organism-based
How it was run: (§5)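 ST cells pretreated with compound, then infected with TGEV. Western blot for nucleocapsid (N) protein, caspase 3 (cleavage of procaspase 3) and GAPDH at 16 hpi. Representative of at least three independent experiments.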

MCF7 [20] = assay: Induction of c-Jun protein accumulation in human MCF7 cells incubated for 24 hrs by Western blotting; format: functional, cell-based
[21] = Apparent elimination half life in Sprague-Dawley rat at 3 mg/kg, iv by HPLC-MS method; format: ADME, organism-based; set-up: dose 3 mg/kg, route intravenous; conditions: in vivo, read-out: betat1/2(app) (converted); how it was run: as §3
RAW264.7 [22] = assay: Reduction in LPS/INFgamma-induced COX2 protein expression in mouse RAW264.7 cells incubated for 20 hrs by Western blotting; format: functional, cell-based; how it was run: as §4
[23] = system: Transmissible gastroenteritis virus; assay: Antiviral activity against Transmissible gastroenteritis virus infected in ST cells assessed as reduction in caspase-3 activation pre-treated before virus infection measured 16 hrs post virus infection by Western blotting; format: functional, organism-based; how it was run: as §5
[24] = Apparent elimination half life in Sprague-Dawley rat at 3 mg/kg, po by HPLC-MS method; format: ADME, organism-based; set-up: dose 3 mg/kg, route oral; conditions: in vivo, read-out: betat1/2(app) (converted); how it was run: as §3
HepG2 = assay: Growth inhibition of human HepG2 cells; format: functional; how it was run: as §1
[25] = Solubility in DMSO; format: physicochemical
How it was run: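 Compound dissolved in DMSO with sonication; maximal volume before precipitation measured and used to calculate saturation solubility.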

RAW264.7 [26] = assay: Antiinflammatory activity in mouse RAW264.7 cells assessed as inhibition of LPS-induced nitric oxide production incubated for 18 hrs by nitrate/nitrite assay; format: functional, cell-based; conditions: RAW264.7, 18 h
How it was run: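 RAW264.7 seeded 65000 cells/well, cultured 24 h, then medium replaced with complete medium containing IFNγ (20 ng/mL)/LPS (5 μg/mL) plus compound at various concentrations for 18 h; nitric oxide measured by Nitrate/Nitrite kit. EC50 as mean of at least three experiments, each in duplicate.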

Murine hepatitis virus [27] = assay: Antiviral activity against Murine hepatitis virus JHM infected in mouse DBT cells assessed as reduction in N-protein expression at 0.2 to 2 uM pre-treated 1 hr before virus infection and measured 24 hrs post infection by immunofluorescent assay; format: functional, organism-based
How it was run: (§6)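 DBT murine astrocytoma cells in DMEM/10% heat-inactivated FBS, seeded 2.8 × 10⁵ cells/well the day before infection. Medium switched to DMEM/2% FBS, compound added 1 h before MHV-JHM infection at MOI 0.005. Cytopathic effect viewed by phase contrast and N protein by immunofluorescence at 24 hpi.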

Murine hepatitis virus [28] = assay: Antiviral activity against Murine hepatitis virus JHM infected in mouse DBT cells assessed as reduction in virus-induced cytopathic effect at 0.2 to 2 uM pre-treated 1 hr before virus infection and measured 24 hrs post infection by phase contrast microscopy; format: functional, organism-based; how it was run: as §6
[29] = Solubility in DMA; format: physicochemical
[30] = Cytotoxicity against mouse RAW264.7 cells; format: cell-based
How it was run: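 RAW264.7 cells stimulated with LPS/IFNγ and compound-treated in parallel with the NO assay; CC50 taken as concentration giving 50% inhibition of cell growth. Mean of at least three experiments, each in duplicate.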

SMILES	GI50 (NUGC-3) [nM]	pEC50 [1]	GI50 (NCI-H460 [2]) [nM]	GI50 (MCF7 [3]) [nM]	GI50 [4] [nM]	Activity (MCF7 [6])	Activity (RAW264.7 [8])	GI50 (A549 [9]) [nM]	Activity (A549 [11])	Activity (A549 [16])	Activity (NCI-H460 [17])	Activity (NCI-H460 [18])	Activity [19]	Activity (MCF7 [20])	Activity (RAW264.7 [22])	Activity [23]	GI50 (HepG2) [nM]	solubility [25] [mM]	pEC50 (RAW264.7 [26])	solubility [29]	further results
COc1ccc(C2=C(c3ccc(OC)c(OC)c3)CN3CCC[C@H]3C2)cc1OC	14500	4.81	17000	18500	17300	–	–	–	–	–	–	–	–	–	–	–	–	–	–	–	GI50 (SF-268): 24200 nM
CCN1CCc2c(c3cc(OC)c(OC)cc3c3cc(OC)ccc23)C1	320	6.24	300	370	570	Active	Active	400	Active	Active	Active	Active	Active	Active	Active	Active	660	–	–	–	AUC(0-inf) [5]: 2320 ng·h/mL; bioavailability [7]: 105%; AUC(0-inf) [10]: 2470 ng·h/mL; Tmax [12]: 0.3 h; Vd [13]: 5.1 L/kg; clearance [14]: 20 mL/min/kg; Cmax [15]: 535 ng/mL; half-life [21]: 16 h; half-life [24]: 6.3 h
COc1cc2c3c(c4cc(OC)c(OC)cc4c2cc1OC)CN1CCCCCC1C3 (stereo not drawn)	620	5.98	930	960	1150	–	–	–	–	–	–	–	–	–	–	–	–	–	–	–	GI50 (SF-268): 960 nM
COc1cc2c3c(c4cc(OC)c(OC)cc4c2cc1OC)CN1CCC[C@@H]1C3 [TYLOPHORINE]	190	7.10	230	240	270	Active	Active	–	Active	Active	Active	Active	Active	Active	Active	Active	–	10 (≈ 3.93 mg/mL)	6.57	soluble	GI50 (SF-268): 270 nM; bioavailability [7]: 66%; Activity (Murine hepatitis virus [27]): Active; Activity (Murine hepatitis virus [28]): Active; CC50 [30]: 1240 nM
CCCN1CCc2c(c3cc(OC)c(OC)cc3c3cc(OC)c(OC)cc23)C1	470	6.08	450	510	1210	Active	Active	730	Active	Active	Active	Active	Active	Active	Active	Active	770	50 (≈ 19.8 mg/mL)	5.86	soluble	AUC(0-inf) [5]: 824 ng·h/mL; bioavailability [7]: 62.8%; AUC(0-inf) [10]: 515 ng·h/mL; Tmax [12]: 4 h; Vd [13]: 9 L/kg; clearance [14]: 60.8 mL/min/kg; Cmax [15]: 87 ng/mL; CC50 [30]: > 4000 nM; half-life [21]: 2.7 h; half-life [24]: 2.4 h
CCN1CCc2c(c3cc(OC)c(OC)cc3c3cc(OC)c(OC)cc23)C1	620	5.78	1010	750	1570	–	–	970	–	–	–	–	–	–	–	–	1000	50 (≈ 19.1 mg/mL)	5.85	soluble	CC50 [30]: > 4000 nM
CCN1Cc2c(c3cc(OC)c(OC)cc3c3cc(OC)c(OC)cc23)C(O)C1 (stereo not drawn)	150	6.47	170	160	440	Active	Active	190	Active	Active	Active	Active	Active	Active	Active	Active	360	–	6.42	–	CC50 [30]: > 2000 nM
COc1cc2c3c(c4cc(OC)c(OC)cc4c2cc1OC)CN(C(C)C)CC3	320	6.22	290	340	940	Active	Active	380	Active	Active	Active	Active	Active	Active	Active	Active	670	–	6.07	–	CC50 [30]: > 4000 nM
COc1cc2c3c(c4cc(OC)c(OC)cc4c2cc1OC)CN1CCCCC1C3 (stereo not drawn)	140	7.52	100	110	140	–	–	–	–	–	–	–	–	–	–	–	–	12.3 (≈ 5.01 mg/mL)	–	soluble	GI50 (SF-268): 140 nM; bioavailability [7]: 53%
CCCCN1CCc2c(c3cc(OC)c(OC)cc3c3cc(OC)c(OC)cc23)C1	1930	5.36	2050	1970	2750	–	–	2220	–	–	–	–	–	–	–	–	3040	45 (≈ 18.4 mg/mL)	–	soluble	–
